Source: ChEMBL document CHEMBL1142508, “3-Amino-2(5H)furanones as inhibitors of subgenomic hepatitis C virus RNA replication” (Bioorg Med Chem, 2008)

Legend:
Hepatitis C virus = assay: Antiviral activity against HCV in human HBI10A cells by ELISA; type: functional, organism-based, Hepacivirus hominis
Procedure, shortened: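 HCV subgenomic replicon-bearing Huh-7-derived HBI10A cells kept in D-MEM + 10% FBS with G418. Compounds from DMSO stocks, diluted in D-MEM, DMSO at most 1%, tested at final 10^3, 10^2, […]. Cell-ELISA for NS3 with anti-NS3 10E5/24 MAb, in triplicate. Parental Huh-7 cells give the background. EC50 from Hill-equation fit of NS3 signal reduction. IFN-α positive control.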

[1] = Cytotoxicity against human HBI10A cells after 20 hrs by MTS assay; type: cell-based
Procedure, shortened: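 MTS read-out in HBI10A replicon cells seeded at 1 × 10^4 per 100 µL D-MEM + 5% FBS. After 4 h at 37 °C, compounds added at final 10^3, 10^2, […]. Incubated 20 h at 37 °C, then MTS for a further 4 h. Stopped with 10% SDS; absorbance at 492 nm.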

| Compound | EC50 (Hepatitis C virus) | CC50 at 20 h [1] | IC50 (Hepatitis C virus) |
| --- | --- | --- | --- |
| CNC1=C(C(=O)OC)C(C)OC1O (stereo not drawn) | 66 µM | > 1000 µM | – |
| CNC1=C(C(=O)OC)C(C)OC1=O (stereo not drawn) | 525 µM | > 1000 µM | – |
| COC(=O)C1=C(NCc2ccccc2)C(=O)OC1C (stereo not drawn) | > 1000 µM | > 1000 µM | – |
| CNC1=C(C(=O)Nc2ccccc2)C(C)OC1=O (stereo not drawn) | 19 µM | > 1000 µM | – |
| CCOC(=O)C1=C(NC)C(=O)OC1C(=O)OCC (stereo not drawn) | > 1000 µM | > 1000 µM | – |
| CNC1=C(C(C)=O)COC1=O | 521 µM | > 1000 µM | – |
| O=C(O)c1nc(-c2cccs2)nc(O)c1O | 9.3 µM | – | 0.15 µM |
| CNC1=C(c2ccccc2)C(c2ccccc2)OC1=O (stereo not drawn) | 17 µM | 28 µM | – |
| CNC1=C(C(C)=O)C(C)OC1=O (stereo not drawn) | 132 µM | 819 µM | – |
